{"source": "ChEMBL document CHEMBL4376814", "about": "“Novel cyclin-dependent kinase 9 (CDK9) inhibitor with suppression of cancer stemness activity against non-small-cell lung cancer” (Eur J Med Chem, 2019)", "key": {"[1]": {"system": "Serine/threonine-protein kinase Sgk2 (Homo sapiens), Q9HBY8 [S416D]", "sequence (Q9HBY8 1-367 with tags or gaps S416D)": "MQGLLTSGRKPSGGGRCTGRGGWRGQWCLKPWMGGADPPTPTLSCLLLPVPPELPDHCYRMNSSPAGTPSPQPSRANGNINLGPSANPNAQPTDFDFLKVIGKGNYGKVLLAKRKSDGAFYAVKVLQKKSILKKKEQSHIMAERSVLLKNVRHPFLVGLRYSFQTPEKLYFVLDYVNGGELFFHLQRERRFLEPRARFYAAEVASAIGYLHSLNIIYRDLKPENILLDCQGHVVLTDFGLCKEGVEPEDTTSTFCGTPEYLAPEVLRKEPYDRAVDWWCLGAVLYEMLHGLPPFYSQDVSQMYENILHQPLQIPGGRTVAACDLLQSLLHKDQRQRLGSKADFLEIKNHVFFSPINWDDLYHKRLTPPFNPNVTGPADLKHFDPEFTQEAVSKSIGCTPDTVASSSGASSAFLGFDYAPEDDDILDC", "assay": "Inhibition of recombinant human SGK2 S416D mutant (54 to end residues) at 1 uM using GRPRTSSFAEGKK as substrate measured after 40 mins in presence of [gamma33P]ATP by scintillation counting method relative to control"}, "[2]": {"molecular_target": "Tyrosine-protein kinase Lck (Homo sapiens) (UniProt P06239)", "sequence (P06239 2-509 limits assumed)": "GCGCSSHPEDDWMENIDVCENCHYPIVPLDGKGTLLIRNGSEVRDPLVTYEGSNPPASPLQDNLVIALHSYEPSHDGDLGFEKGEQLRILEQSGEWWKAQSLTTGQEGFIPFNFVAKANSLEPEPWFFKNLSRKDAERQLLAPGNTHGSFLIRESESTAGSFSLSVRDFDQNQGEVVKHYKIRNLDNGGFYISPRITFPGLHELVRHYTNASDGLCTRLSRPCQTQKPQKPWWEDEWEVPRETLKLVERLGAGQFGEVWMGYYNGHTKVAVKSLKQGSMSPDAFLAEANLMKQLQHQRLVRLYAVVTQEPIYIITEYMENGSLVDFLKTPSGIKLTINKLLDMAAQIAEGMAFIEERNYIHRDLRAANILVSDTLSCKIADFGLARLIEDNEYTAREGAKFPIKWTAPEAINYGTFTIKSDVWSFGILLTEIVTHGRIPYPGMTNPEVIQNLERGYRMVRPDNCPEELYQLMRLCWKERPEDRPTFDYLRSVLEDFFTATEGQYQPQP", "assay": "Inhibition of recombinant full-length human LCK activated at 1 uM using KVEKIGEGTYGVVYK as substrate measured after 40 mins in presence of [gamma33P]ATP by scintillation counting method relative to control"}, "[3]": {"system": "Fibroblast growth factor receptor 1 (Homo sapiens), P11362 [V561M]", "assay": "Inhibition of recombinant human FGFR1 V561M mutant (456 to 765 residues) at 1 uM using GGEEEEYFELVKKKK as substrate measured after 40 mins in presence of [gamma33P]ATP by scintillation counting method relative to control"}, "[4]": {"system": "MDA-MB-231", "assay": "Antiproliferative activity against human MDA-MB-231 cells assessed as inhibition of cell viability after 72 hrs by CCK-8 assay", "assay_type": "functional, cell-based", "conditions": "MDA-MB-231, 72 h", "procedure,_shortened": "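Cells kept at 37 °C, 5% CO2 in DMEM or RPMI-1640 with 10% FBS and 1% penicillin/streptomycin, then seeded at 3000 cells/well (adherent) or 10,000 cells/well (suspension). Exposed to a range of concentrations for 72 h. CCK-8 added for 1-4 h before reading A450. […] Three independent experiments.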"}, "[5]": {"molecular_target": "Serine/threonine-protein kinase ICK (Homo sapiens) (UniProt Q9UPZ9)", "sequence (Q9UPZ9 whole entry, the tested form may be a part)": "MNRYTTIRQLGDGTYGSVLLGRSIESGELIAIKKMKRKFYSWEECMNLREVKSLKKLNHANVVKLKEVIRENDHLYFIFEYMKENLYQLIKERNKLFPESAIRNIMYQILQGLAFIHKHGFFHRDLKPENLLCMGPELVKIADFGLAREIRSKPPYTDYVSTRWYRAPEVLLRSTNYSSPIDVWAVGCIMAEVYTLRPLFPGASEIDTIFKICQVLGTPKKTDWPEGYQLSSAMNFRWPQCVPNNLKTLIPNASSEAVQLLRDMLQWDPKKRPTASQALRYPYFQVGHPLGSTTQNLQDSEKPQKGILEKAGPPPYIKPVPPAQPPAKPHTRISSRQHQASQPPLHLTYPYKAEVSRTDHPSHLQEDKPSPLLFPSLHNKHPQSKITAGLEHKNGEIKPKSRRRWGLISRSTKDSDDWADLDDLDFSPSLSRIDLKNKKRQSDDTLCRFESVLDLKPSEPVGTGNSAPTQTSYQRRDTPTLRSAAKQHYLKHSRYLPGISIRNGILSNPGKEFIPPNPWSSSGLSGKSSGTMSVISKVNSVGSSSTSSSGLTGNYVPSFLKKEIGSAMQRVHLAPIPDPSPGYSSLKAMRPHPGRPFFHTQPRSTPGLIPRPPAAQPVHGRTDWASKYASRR", "assay": "Inhibition of recombinant human ICK (1 to 312 residues) at 1 uM using RRRFRPASPLRGPPK as substrate measured after 40 mins in presence of [gamma33P]ATP by scintillation counting method relative to control"}, "[6]": {"system": "A549", "assay": "Inhibition of tumorsphere formation in human A549 cells assessed as reduction in side population ratio by PI/Hoechst 33342 staining based flow cytometry", "assay_type": "functional, cell-based"}, "[7]": {"molecular_target": "CDK9/cyclin T1 (Homo sapiens) (UniProt O60563+P50750)", "assay": "Inhibition of recombinant full-length human CDK9/cyclinT1 at 500 nM using KTFCGTPEYLAPEVRREPRILSEEEQEMFRDFDYIADWC peptide as substrate measured after 40 mins in presence of [gamma33P]ATP by scintillation counting method relative to control", "assay_type": "protein-complex assay", "procedure,_shortened": "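Percent inhibition of kinase activity at a single compound concentration, measured by the outsourced Eurofins KinaseProfiler panel. Values are the mean of two independent experiments.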"}, "[8]": {"molecular_target": "Cyclin-dependent kinase 9 (Homo sapiens) (UniProt P50750)", "conditions": "0.25 uM"}, "[9]": {"molecular_target": "Calcium/calmodulin-dependent protein kinase kinase 1 (Homo sapiens) (UniProt Q8N5S9)", "sequence (Q8N5S9 whole entry, looked up)": "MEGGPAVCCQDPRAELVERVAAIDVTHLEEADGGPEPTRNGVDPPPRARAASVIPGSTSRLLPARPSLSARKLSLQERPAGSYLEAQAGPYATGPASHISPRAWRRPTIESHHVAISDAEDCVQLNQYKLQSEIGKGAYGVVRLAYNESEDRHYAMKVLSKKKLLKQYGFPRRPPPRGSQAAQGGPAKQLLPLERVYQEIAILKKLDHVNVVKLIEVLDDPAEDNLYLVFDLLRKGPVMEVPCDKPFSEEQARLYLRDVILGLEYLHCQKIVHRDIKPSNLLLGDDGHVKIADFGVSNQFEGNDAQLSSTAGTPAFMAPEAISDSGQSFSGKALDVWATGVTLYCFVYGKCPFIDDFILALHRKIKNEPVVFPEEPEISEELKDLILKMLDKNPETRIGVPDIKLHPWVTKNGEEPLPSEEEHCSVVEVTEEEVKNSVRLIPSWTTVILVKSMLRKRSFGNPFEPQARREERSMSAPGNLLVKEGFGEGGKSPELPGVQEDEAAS", "assay": "Inhibition of recombinant full-length human CaMKK1 at 1 uM using calmodulin as substrate measured after 40 mins in presence of [gamma33P]ATP by scintillation counting method relative to control"}, "[10]": {"molecular_target": "5'-AMP-activated protein kinase catalytic subunit alpha-1 (Homo sapiens) (UniProt Q13131)", "sequence (Q13131 whole entry, looked up)": "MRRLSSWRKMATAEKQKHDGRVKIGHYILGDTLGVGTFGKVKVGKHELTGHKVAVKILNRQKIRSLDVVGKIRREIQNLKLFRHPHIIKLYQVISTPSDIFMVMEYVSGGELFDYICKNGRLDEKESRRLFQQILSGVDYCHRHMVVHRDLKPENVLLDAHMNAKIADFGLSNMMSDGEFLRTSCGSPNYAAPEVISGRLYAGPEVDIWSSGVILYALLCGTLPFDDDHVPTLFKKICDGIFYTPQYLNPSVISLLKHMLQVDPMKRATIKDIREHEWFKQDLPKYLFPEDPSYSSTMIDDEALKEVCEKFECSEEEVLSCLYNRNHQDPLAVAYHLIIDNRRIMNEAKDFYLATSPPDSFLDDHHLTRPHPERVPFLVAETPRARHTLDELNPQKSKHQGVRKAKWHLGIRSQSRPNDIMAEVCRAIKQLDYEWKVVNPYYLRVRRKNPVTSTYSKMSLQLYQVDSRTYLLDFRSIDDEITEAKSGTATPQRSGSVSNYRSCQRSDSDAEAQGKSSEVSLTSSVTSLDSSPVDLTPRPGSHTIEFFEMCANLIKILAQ", "assay": "Inhibition of full length recombinant human AMPK alpha1 at 1 uM using AMARAASAAALARRR as substrate measured after 40 mins in presence of [gamma33P]ATP by scintillation counting method relative to control", "procedure,_shortened": "(§1)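 Single-point inhibition at 1 µM was measured in the Eurofins KinaseProfiler panel. Values are the mean of two independent experiments.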"}, "[11]": {"molecular_target": "Eukaryotic translation initiation factor 2-alpha kinase 3 (Homo sapiens) (UniProt Q9NZJ5)", "assay": "Inhibition of recombinant human PEK (536 to end residues) at 1 uM using RSRSRSRSRSRSR as substrate measured after 40 mins in presence of [gamma33P]ATP by scintillation counting method relative to control"}, "[12]": {"system": "NCI-H1299", "assay": "Induction of apoptosis in human H1299 cells assessed as increase in cleaved caspase 3 expression at 0.25 to 1 uM after 24 hrs by Western blot analysis", "assay_type": "functional, cell-based", "procedure,_shortened": "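A549 or H1299 cells exposed to the indicated concentrations for 24 h. Protein extracts then immunoblotted for apoptosis-pathway proteins (Bcl2, Bim, cleaved caspase 3).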"}, "[13]": {"molecular_target": "CDK6/cyclin D3 (Homo sapiens, UniProt Q00534)", "sequence (P30281 whole entry)": "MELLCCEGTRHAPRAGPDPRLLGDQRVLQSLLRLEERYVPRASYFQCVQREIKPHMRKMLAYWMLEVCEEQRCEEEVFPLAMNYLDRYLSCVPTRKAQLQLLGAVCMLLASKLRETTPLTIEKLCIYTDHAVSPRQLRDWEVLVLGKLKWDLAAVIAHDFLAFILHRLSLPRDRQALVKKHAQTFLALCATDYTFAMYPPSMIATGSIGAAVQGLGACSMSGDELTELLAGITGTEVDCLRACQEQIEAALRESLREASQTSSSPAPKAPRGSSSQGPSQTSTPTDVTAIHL", "sequence (Q00534 whole entry)": "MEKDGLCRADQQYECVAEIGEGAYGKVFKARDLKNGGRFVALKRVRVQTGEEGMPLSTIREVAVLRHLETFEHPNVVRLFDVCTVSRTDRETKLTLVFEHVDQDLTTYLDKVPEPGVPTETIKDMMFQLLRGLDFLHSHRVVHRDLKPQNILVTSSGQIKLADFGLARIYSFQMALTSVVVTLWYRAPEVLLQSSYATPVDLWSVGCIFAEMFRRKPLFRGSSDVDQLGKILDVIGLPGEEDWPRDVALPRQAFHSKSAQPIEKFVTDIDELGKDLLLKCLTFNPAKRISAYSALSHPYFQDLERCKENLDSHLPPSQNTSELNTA", "assay": "Inhibition of recombinant full-length human CDK6/cyclinD3 using histone H1 as substrate measured after 40 mins in presence of [gamma33P]ATP by scintillation counting method", "assay_type": "protein-complex assay"}, "[14]": {"molecular_target": "Serine/threonine-protein kinase Nek6 (Homo sapiens) (UniProt Q9HC98)", "assay": "Inhibition of recombinant human NEK6 (2 to end residues) at 1 uM using FLAKSFGSPNRAY as substrate measured after 40 mins in presence of [gamma33P]ATP by scintillation counting method relative to control"}, "[15]": {"molecular_target": "Cyclin-dependent kinase 5/CDK5 activator 1 (Homo sapiens) (UniProt Q00535+Q15078)", "assay": "Inhibition of recombinant full-length human CDK5/p35 at 1 uM using Histone H1 as substrate measured after 40 mins in presence of [gamma33P]ATP by scintillation counting method relative to control", "assay_type": "protein-complex assay"}, "[16]": {"system": "RAC-gamma serine/threonine-protein kinase (Homo sapiens), Q9Y243 [S472D]", "assay": "Inhibition of recombinant human pkb-gamma S472D mutant (117 to end residues) S472D mutant at 1 uM using GRPRTSSFAEGKK as substrate measured after 40 mins in presence of [gamma33P]ATP by scintillation counting method relative to control"}, "[17]": {"molecular_target": "Dual specificity mitogen-activated protein kinase kinase 6 (Homo sapiens) (UniProt P52564)", "sequence (P52564 whole entry)": "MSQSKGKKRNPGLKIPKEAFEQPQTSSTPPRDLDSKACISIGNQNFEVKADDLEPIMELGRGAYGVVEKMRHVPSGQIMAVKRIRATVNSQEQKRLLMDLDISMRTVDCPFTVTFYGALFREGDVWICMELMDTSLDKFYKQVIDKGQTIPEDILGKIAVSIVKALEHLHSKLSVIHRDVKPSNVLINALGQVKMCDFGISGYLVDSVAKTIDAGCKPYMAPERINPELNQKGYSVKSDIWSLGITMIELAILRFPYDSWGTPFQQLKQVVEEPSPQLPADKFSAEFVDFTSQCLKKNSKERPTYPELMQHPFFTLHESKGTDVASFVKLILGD", "assay": "Inhibition of recombinant human MKK6 (4 to end residues) at 1 uM using unactive SAPK2a as substrate measured after 40 mins in presence of [gamma33P]ATP by scintillation counting method relative to control"}, "[18]": {"molecular_target": "Serine/threonine-protein kinase WNK3 (Homo sapiens) (UniProt Q9BYP7)", "assay": "Inhibition of recombinant human WNK3 (1 to 434 residues) at 1 uM using MBP as substrate measured after 40 mins in presence of [gamma33P]ATP by scintillation counting method relative to control", "procedure,_shortened": "as §1"}, "[19]": {"system": "NCI-H1299", "assay": "Inhibition of tumorsphere formation in human H1299 cells assessed as decrease in number of spheres at 0.25 to 1 uM after 2 weeks by microscopic analysis", "assay_type": "functional, cell-based"}, "[20]": {"molecular_target": "Vascular endothelial growth factor receptor 2 (Homo sapiens) (UniProt P35968)", "sequence (P35968 whole entry)": "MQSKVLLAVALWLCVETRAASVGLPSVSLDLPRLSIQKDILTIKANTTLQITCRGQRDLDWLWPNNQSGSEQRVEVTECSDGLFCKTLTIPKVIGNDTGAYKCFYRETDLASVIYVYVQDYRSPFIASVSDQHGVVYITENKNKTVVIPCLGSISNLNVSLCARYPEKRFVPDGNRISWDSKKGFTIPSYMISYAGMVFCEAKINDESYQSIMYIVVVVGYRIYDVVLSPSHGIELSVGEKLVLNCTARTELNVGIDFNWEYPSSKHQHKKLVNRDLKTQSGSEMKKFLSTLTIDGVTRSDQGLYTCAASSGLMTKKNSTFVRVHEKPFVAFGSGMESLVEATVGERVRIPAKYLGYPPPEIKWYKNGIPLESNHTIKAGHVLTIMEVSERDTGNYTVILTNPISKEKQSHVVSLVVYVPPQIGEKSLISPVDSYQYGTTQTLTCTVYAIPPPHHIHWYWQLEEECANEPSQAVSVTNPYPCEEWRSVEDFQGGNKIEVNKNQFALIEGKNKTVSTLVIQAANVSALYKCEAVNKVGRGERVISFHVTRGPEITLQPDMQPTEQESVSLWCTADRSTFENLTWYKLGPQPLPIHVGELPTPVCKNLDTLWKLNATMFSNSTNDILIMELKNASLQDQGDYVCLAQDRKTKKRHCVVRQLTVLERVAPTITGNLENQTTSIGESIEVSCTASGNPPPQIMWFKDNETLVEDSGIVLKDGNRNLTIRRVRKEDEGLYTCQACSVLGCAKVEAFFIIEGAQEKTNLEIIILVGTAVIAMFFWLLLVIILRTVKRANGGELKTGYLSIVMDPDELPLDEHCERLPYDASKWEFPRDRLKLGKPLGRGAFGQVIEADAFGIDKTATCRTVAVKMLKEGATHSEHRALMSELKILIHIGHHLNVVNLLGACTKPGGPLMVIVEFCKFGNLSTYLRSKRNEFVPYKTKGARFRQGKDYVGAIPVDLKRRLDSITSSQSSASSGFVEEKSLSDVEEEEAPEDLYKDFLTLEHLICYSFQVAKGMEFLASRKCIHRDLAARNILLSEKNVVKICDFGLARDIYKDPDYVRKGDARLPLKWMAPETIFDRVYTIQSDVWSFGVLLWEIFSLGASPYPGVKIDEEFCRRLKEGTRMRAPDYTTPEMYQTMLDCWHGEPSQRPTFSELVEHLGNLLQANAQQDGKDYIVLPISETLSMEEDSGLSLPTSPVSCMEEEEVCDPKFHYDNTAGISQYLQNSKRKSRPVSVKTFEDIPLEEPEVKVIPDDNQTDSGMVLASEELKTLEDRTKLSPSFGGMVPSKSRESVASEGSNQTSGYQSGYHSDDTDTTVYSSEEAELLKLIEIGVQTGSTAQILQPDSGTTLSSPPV", "assay": "Inhibition of recombinant human KDR (790 to end residues) at 1 uM using MBP as substrate measured after 40 mins in presence of [gamma33P]ATP by scintillation counting method relative to control"}, "[21]": {"system": "NCI-H1299", "assay": "Downregulation of NANOG in human H1299 cells at 0.25 to 1 uM by Western blot analysis", "assay_type": "functional, cell-based"}, "[22]": {"molecular_target": "Wee1-like protein kinase 2 (Homo sapiens) (UniProt P0C1S8)", "assay": "Inhibition of recombinant full-length human Wee1B at 1 uM using LSNLYHQGKFLQTFCGSPLYRRR as substrate measured after 120 mins in presence of [gamma33P]ATP by scintillation counting method relative to control"}}, "note": "pIC50: −log10 of the molar value. Active and inactive are the calls of the source. The rule behind the calls is not given here."}
{"smiles": "CN(C)C(=O)c1cc2cnc(Nc3ccc(NC(=O)CCCCCCCN=C=S)cc3)nc2n1C1CCCC1", "values": [{"measurement": "inhibition", "setting": "[1]", "value": 14, "unit": "%"}, {"measurement": "inhibition", "setting": "[2]", "value": 26, "unit": "%"}, {"measurement": "inhibition", "setting": "[3]", "value": 86, "unit": "%"}, {"measurement": "pIC50", "setting": "[4]", "value": 5.52}, {"measurement": "inhibition", "setting": "[5]", "value": 38, "unit": "%"}, {"measurement": "inhibition", "setting": "[6]", "value": "Dose-dependent effect"}, {"measurement": "inhibition", "setting": "[7]", "value": 98, "unit": "%"}, {"measurement": "inhibition", "setting": "[8]", "value": "Active"}, {"measurement": "inhibition", "setting": "[9]", "value": 88, "unit": "%"}, {"measurement": "inhibition", "setting": "[10]", "value": 11, "unit": "%"}, {"measurement": "inhibition", "setting": "[11]", "value": 6, "unit": "%"}, {"measurement": "Activity", "setting": "[12]", "value": "Active"}, {"measurement": "pIC50", "setting": "[13]", "value": 6.84}, {"measurement": "inhibition", "setting": "[14]", "value": 4, "unit": "%"}, {"measurement": "inhibition", "setting": "[15]", "value": 59, "unit": "%"}, {"measurement": "inhibition", "setting": "[16]", "value": 10, "unit": "%"}, {"measurement": "inhibition", "setting": "[17]", "value": 30, "unit": "%"}, {"measurement": "inhibition", "setting": "[18]", "value": 12, "unit": "%"}, {"measurement": "inhibition", "setting": "[19]", "value": "Active"}, {"measurement": "inhibition", "setting": "[20]", "value": 56, "unit": "%"}, {"measurement": "Activity", "setting": "[21]", "value": "Active"}, {"measurement": "inhibition", "setting": "[22]", "value": -1, "unit": "%"}]}
